From ChEMBL document CHEMBL2375260, “Antifungal agents from Pseudallescheria boydii SNB-CN73 isolated from a Nasutitermes sp. termite” (J Nat Prod, 2013) come the findings set out here.

Converted amounts (≈) assume the structure as drawn.

Assay [1] in a line: Selectivity index, ratio of IC50 for human MDA435 cells to MIC for Aspergillus fumigatus SNB-AF1. The format is functional. In a few lines: (§1)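 Selectivity index is calculated as SI = IC50/MIC. IC50 is the cytotoxicity measured in MDA435 cells (melanoma, previously described as mammary carcinoma). MIC is the EUCAST reference-protocol value for the given microbial strain.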
The nature of assay [2]: Selectivity index, ratio of IC50 for human MDA435 cells to MIC for Trichophyton rubrum SNB-TR1. The format is functional. In a few lines: as §1
The nature of assay [3]: Cytotoxicity against human MDA435 cells assessed as growth inhibition. The format is functional, cell-based. To be noted: MDA-MB-435.
A short description of assay [4]: Selectivity index, ratio of IC50 for human MDA435 cells to MIC for Candida parapsilosis ATCC 22019. The format is functional. In a few lines: as §1
Assay [5] relates to Escherichia coli. As to the kind of experiment: Antibacterial activity against Escherichia coli ATCC 25922 assessed as growth inhibition after 24 hrs by […]. The format is functional.
The nature of assay [6]: Selectivity index, ratio of IC50 for human MDA435 cells to MIC for Staphylococcus aureus ATCC 29213. The format is functional. A digest of the protocol: as §1
The subject of assay [7] is Candida parapsilosis. As to the kind of experiment: Antifungal activity against Candida parapsilosis ATCC 22019 assessed as growth inhibition after 18 hrs by […]. The format is functional. To be noted: Lodderomyces parapsilosis, ATCC 22019, 18 h.
The test system of assay [8] is Trichophyton rubrum. Briefly: Antifungal activity against Trichophyton rubrum SNB-TR1 assessed as growth inhibition after 5 days by […]. The format is functional. The settings on record: SNB-TR1, 120 h.
The nature of assay [9]: Selectivity index, ratio of IC50 for human MDA435 cells to MIC for Escherichia coli ATCC 25922. It is filed as functional. In a few lines: as §1
In assay [10] the test system is KB. Briefly: Cytotoxicity against human KB cells assessed as growth inhibition. The format is functional, cell-based.
Assay [11] concerns Staphylococcus aureus. Briefly: Antibacterial activity against Staphylococcus aureus ATCC 29213 assessed as growth inhibition after 24 hrs by […]. The format is functional. The settings on record: ATCC 29213, 24 h.
Assay [12] is described as follows: Selectivity index, ratio of IC50 for human MDA435 cells to MIC for Candida albicans ATCC 10231. The format is functional. A digest of the protocol: as §1
Assay [13] has as its system Aspergillus fumigatus. Briefly: Antifungal activity against Aspergillus fumigatus SNB-AF1 assessed as growth inhibition after 24 hrs by […]. It is filed as functional. To be noted: SNB-AF1, 24 h.
The subject of assay [14] is Candida albicans. Briefly: Antifungal activity against Candida albicans ATCC 10231 assessed as growth inhibition after 18 hrs by […]. It is filed as functional. To be noted: ATCC 10231, 18 h.
In assay [15] the test system is MCF7. As to the kind of experiment: Cytotoxicity against human MCF7 cells assessed as inhibition of IGF1-induced cellular growth. The format is functional, cell-based.
Assay [16] has as its system MCF7. As to the kind of experiment: Cytotoxicity against human MCF7 cells assessed as inhibition of FBS-induced cellular growth. It is filed as functional, cell-based.

A word on the IC50: it is the point on the concentration scale where inhibition reaches its midpoint. The term MIC denotes the least concentration at which growth counts as inhibited. Turning to `CC[C@@H](C)C[C@@H](C)/C=C/CC[C@@H](O)[C@H](Cc1ccc(O)cc1)N(C)C.O=CO`, the “Selectivity Index” value in assay [1] turned out to be 0.8; in assay [2] it was 6.1; in assay [4], 0.8; in assay [6] it was 1.5; in assay [9], 0.8; in assay [12] it was 6.1. Moreover, the IC50 in assay [3] was 24.3 µg/mL; in [10] it was 16 µg/mL. Moreover, the MIC in [5] (ATCC 25922, 24 h) stood at 32 µg/mL; in assay [7], 32 µg/mL; in [8], 4 µg/mL; in assay [11], 16 µg/mL; in [13], 32 µg/mL; in [14] it was 4 µg/mL.
`OC(Cn1cncn1)(Cn1cncn1)c1ccc(F)cc1F` [FLUCONAZOLE]: the MIC in [7] and in [14] was 4 µg/mL (≈ 13.1 µM) throughout.
Take `CCC(C)n1ncn(-c2ccc(N3CCN(c4ccc(OCC5COC(Cn6cncn6)(c6ccc(Cl)cc6Cl)O5)cc4)CC3)cc2)c1=O` (stereo unspecified) [ITRACONAZOLE]: the MIC came out at 0.25 µg/mL (≈ 0.354 µM) in assay [8] and 0.5 µg/mL (≈ 0.709 µM) in assay [13].
`Cc1onc(-c2ccccc2)c1C(=O)N[C@@H]1C(=O)N2[C@@H]1SC(C)(C)[C@@H]2C(=O)O` [OXACILLIN]: the MIC in [11] was determined as 0.5 µg/mL (≈ 1.25 µM).
In the case of `CC[C@@H](C)C[C@@H](C)/C=C/CC[C@@H](O)[C@H](Cc1ccc(O)cc1)NC` [TYROSCHERIN 8], the IC50 in assay [15] was determined as 0.03 µM; in assay [16], 6.2 µM.
As for `CC[C@@H](C)C[C@@H](C)/C=C/CC[C@@H](O)[C@H](Cc1ccc(O)cc1)NC.O=CO` [TYROSCHERIN FORMATE], the “Selectivity Index” value was determined as 1.3 in [1]; 10 in assay [2]; 1.3 in assay [4]; 2.5 in [6]; 1.3 in [9]; 10 in [12]. In addition, the IC50 in assay [3] came to 20 µg/mL; in assay [10], 8.6 µg/mL. Also, the MIC in [5] (ATCC 25922, 24 h) amounted to 16 µg/mL; in assay [7], 16 µg/mL; in assay [8], 2 µg/mL; in [11], 8 µg/mL; in [13], 16 µg/mL; in assay [14], 2 µg/mL.
Regarding GENTAMICIN, in assay [5], the MIC came to 8 µg/mL.
